According to ChEMBL document CHEMBL1139240, “Synthesis, cytotoxic activity, DNA topoisomerase-II inhibition, molecular modeling and structure-activity relationship of 9-anilinothiazolo[5,4-b]quinoline derivatives” (Bioorg Med Chem, 2009):

What was measured:
HeLa = experiment: Cytotoxicity against human HeLa cells after 72 hrs by MTT assay; assay type: functional, cell-based
Outline: (§1)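 Cells seeded at 4.5 to 5.0 × 10^4 cells/mL/well in 24-well plates, exposed to compounds in DMSO for 72 h. MTT in PBS pH 7.2 added, formazan dissolved in DMSO, absorbance read at 540 nm. % growth inhibition = (1 − treated/untreated absorbance) × 100. Three independent experiments in quadruplicate.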

SW480 = experiment: Cytotoxicity against human SW480 cells after 72 hrs by MTT assay; assay type: functional, cell-based; details: SW480, 72 h; outline: as §1
SW-620 = experiment: Cytotoxicity against human SW620 cells after 72 hrs by MTT assay; assay type: functional, cell-based; details: SW-620, 72 h; outline: as §1
K562 = experiment: Cytotoxicity against human K562 cells after 72 hrs by MTT assay; assay type: functional, cell-based; details: K562, 72 h; outline: as §1
[1] = target: DNA topoisomerase 2-alpha (Homo sapiens, UniProt P11388); experiment: Inhibition of human DNA topoisomerase 2-mediated Crithidia fasciculata kDNA decatenation using ethidium bromide staining by agarose gel electrophoresis
Chain of DNA topoisomerase 2-alpha (P11388 whole entry): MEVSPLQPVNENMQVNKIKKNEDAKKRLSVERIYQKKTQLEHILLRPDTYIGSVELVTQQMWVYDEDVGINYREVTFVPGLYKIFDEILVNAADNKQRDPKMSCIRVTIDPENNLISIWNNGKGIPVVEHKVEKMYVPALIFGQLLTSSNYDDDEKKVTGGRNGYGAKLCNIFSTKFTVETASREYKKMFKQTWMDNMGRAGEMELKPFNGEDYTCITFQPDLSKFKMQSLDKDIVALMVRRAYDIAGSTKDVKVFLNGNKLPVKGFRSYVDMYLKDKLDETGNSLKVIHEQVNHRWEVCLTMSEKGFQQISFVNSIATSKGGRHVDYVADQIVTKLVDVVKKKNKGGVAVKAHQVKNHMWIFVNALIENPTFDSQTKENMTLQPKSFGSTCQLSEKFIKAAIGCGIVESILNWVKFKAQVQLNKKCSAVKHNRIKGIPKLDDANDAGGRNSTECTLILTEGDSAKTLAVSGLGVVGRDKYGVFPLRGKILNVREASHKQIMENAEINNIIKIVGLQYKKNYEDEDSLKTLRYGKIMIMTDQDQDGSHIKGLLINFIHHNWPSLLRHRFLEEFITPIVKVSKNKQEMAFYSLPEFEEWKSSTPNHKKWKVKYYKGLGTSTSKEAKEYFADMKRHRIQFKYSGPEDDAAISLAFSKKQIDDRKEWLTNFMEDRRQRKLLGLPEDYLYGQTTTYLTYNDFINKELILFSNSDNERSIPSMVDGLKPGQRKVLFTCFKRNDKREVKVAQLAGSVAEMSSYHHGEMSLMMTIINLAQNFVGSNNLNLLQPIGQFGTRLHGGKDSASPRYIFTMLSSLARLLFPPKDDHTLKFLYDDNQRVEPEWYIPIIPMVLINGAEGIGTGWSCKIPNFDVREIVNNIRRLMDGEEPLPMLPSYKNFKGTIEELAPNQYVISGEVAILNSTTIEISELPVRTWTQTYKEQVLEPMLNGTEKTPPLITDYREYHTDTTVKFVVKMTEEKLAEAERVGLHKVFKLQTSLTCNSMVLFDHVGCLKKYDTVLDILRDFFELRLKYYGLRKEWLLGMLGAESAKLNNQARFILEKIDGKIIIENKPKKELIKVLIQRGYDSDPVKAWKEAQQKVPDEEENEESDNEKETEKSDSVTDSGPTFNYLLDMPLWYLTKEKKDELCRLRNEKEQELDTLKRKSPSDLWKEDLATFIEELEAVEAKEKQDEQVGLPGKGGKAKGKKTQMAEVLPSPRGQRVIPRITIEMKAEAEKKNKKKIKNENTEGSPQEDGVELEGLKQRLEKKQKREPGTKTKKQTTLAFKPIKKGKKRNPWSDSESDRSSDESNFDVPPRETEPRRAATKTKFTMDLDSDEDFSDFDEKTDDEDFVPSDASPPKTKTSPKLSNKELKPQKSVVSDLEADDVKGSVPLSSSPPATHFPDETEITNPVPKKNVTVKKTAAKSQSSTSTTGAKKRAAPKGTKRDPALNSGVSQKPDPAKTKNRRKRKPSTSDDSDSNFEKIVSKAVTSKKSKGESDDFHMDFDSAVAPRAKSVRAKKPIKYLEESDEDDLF
Outline: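 Crithidia fasciculata kDNA (5 µg/mL) with 4 units human Topo II in 30 mM Tris–HCl pH 7.6, 60 mM NaCl, 8 mM MgCl2, 15 mM 2-mercaptoethanol, 3 mM ATP, 8% DMSO, 30 min at 37 °C. Proteinase K follows, then chloroform/isoamyl extraction and agarose gel with ethidium bromide. Decatenated plus linear DNA quantified densitometrically as % of total. Screened at 160 µM, IC50 from 1–160 µM curves.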

| Compound | IC50 (HeLa) [µM] | IC50 (SW480) [µM] | IC50 (SW-620) [µM] | IC50 (K562) [µM] | IC50 [1] [µM] |
| --- | --- | --- | --- | --- | --- |
| CSc1nc2c(Nc3cccc(NC(C)=O)c3)c3ccccc3nc2s1 | > 80 | > 80 | > 80 | > 80 | 29.6 |
| CCN(CC)CCNc1nc2c(Nc3ccccc3)c3ccccc3nc2s1 | 16 | 37.7 | 21.6 | 16.8 | 169 |
| CSc1nc2c(Nc3cc(N)cc(CO)c3)c3ccccc3nc2s1 | > 80 | > 80 | > 80 | > 80 | 18 |
| CSc1nc2c(Nc3cccc(Cl)c3)c3ccccc3nc2s1 | 69.4 | > 80 | > 80 | 80.3 | 21.2 |
| CSc1nc2c(Nc3ccc(Cl)cc3)c3ccccc3nc2s1 | > 80 | > 80 | > 80 | 79.5 | 20.5 |
| CSc1nc2c(Nc3cccc(C(F)(F)F)c3)c3ccccc3nc2s1 | 43.3 | 65.1 | 62.3 | 67.1 | 15.4 |
| CNc1cccc(Nc2c3ccccc3nc3sc(SC)nc23)c1 | 46.2 | > 80 | > 80 | 46.9 | 12.3 |
| CSc1nc2c(Nc3cccc(N)c3)c3ccccc3nc2s1 | > 80 | > 80 | > 80 | > 80 | 16.7 |
| CSc1nc2c(Nc3ccccc3)c3ccccc3nc2s1 | > 80 | > 80 | > 80 | > 80 | – |
| CSc1nc2c(Nc3cccc(O)c3)c3ccccc3nc2s1 | > 80 | > 80 | > 80 | > 80 | 64.3 |
| CCOC(=O)c1cccc(Nc2c3ccccc3nc3sc(SC)nc23)c1 | > 80 | > 80 | > 80 | > 80 | – |
| CCN(CC)CCNc1nc2c(Nc3cccc(C#N)c3)c3ccccc3nc2s1 | 13.3 | 13.1 | 14.6 | 12.5 | – |
| CSc1nc2c(Nc3ccc(C#N)cc3)c3cc(F)ccc3nc2s1 | > 80 | > 80 | > 80 | – | – |
| COc1ccc(Nc2c3cc(F)ccc3nc3sc(SC)nc23)cc1 | > 80 | > 80 | > 80 | 54.9 | – |
| Clc1c2ccccc2nc2sc(N3CCCCC3)nc12 | > 80 | > 80 | > 80 | > 80 | – |
| CN1CCN(c2nc3c(Cl)c4ccccc4nc3s2)CC1 | > 80 | > 80 | > 80 | > 80 | – |
| c1ccc(Nc2c3ccccc3nc3sc(N4CCCCC4)nc23)cc1 | > 80 | > 80 | > 80 | > 80 | – |
| CCN(CC)CCNc1nc2c(Nc3cccc(OC)c3)c3ccccc3nc2s1 | 19.2 | 11.5 | 20 | 23.5 | – |

| Compound | IC50 (HeLa) [µM] | IC50 (SW480) [µM] | IC50 (SW-620) [µM] | IC50 (K562) [µM] | IC50 [1] [µM] |
| --- | --- | --- | --- | --- | --- |
| CCN(CC)CCNc1nc2c(Nc3ccc(C#N)cc3)c3ccccc3nc2s1 | 15.2 | 14.2 | 16.5 | 8.36 | – |
| CCN(CC)CCCNc1nc2c(Nc3cccc(Cl)c3)c3ccccc3nc2s1 | 7.46 | 7.91 | 10.2 | 9.84 | 40.9 |
| CCN(CC)CCCNc1nc2c(Nc3ccc(Cl)cc3)c3ccccc3nc2s1 | 8.82 | 4.92 | 7.48 | 3.36 | – |
| CCN(CC)CCNc1nc2c(Nc3ccc(Cl)cc3)c3ccccc3nc2s1 | 10.2 | 12.6 | 12.2 | 7.26 | – |
| CCN(CC)CCCNc1nc2c(Nc3cccc(C#N)c3)c3ccccc3nc2s1 | 19.2 | 11.5 | 19.7 | 12.9 | – |
| CCN(CC)CCCNc1nc2c(Nc3ccccc3)c3ccccc3nc2s1 | 6.27 | 6.9 | 16.6 | 7.52 | – |
| CSc1nc2c(Nc3ccccc3)c3cc(F)ccc3nc2s1 | > 80 | > 80 | > 80 | > 80 | – |
| CSc1nc2c(Nc3cccc(C#N)c3)c3cc(F)ccc3nc2s1 | > 80 | > 80 | > 80 | 55.4 | – |
| Clc1c2ccccc2nc2sc(N3CCOCC3)nc12 | > 80 | > 80 | > 80 | > 80 | – |
| c1ccc(Nc2c3ccccc3nc3sc(N4CCOCC4)nc23)cc1 | > 80 | > 80 | > 80 | > 80 | – |
| CSc1nc2c(Nc3cccc(/C(C)=N\O)c3)c3ccccc3nc2s1 | 34.2 | 37.3 | 39.4 | 32.8 | – |
| CCN(CC)CCCNc1nc2c(Nc3ccc(C#N)cc3)c3ccccc3nc2s1 | 24.2 | 22.7 | 29.2 | 12.9 | – |
| COc1cccc(Nc2c3cc(F)ccc3nc3sc(SC)nc23)c1 | 15.8 | 13.7 | 12.2 | – | – |
| CCN(CC)CCNc1nc2c(Nc3cccc(Cl)c3)c3ccccc3nc2s1 | 9.12 | 14.3 | 17.8 | 12.2 | – |
| CSc1nc2c(Nc3cccc(C(C)=O)c3)c3ccccc3nc2s1 | > 80 | > 80 | > 80 | > 80 | – |
| CCN(CC)CCNc1nc2c(Nc3ccc(OC)cc3)c3ccccc3nc2s1 | 13.6 | 12 | 16.4 | 10.9 | – |
| CN1CCN(c2nc3c(Nc4ccccc4)c4ccccc4nc3s2)CC1 | 60.7 | 41.8 | > 80 | 73 | – |
| COc1cc(NS(C)(=O)=O)ccc1Nc1c2ccccc2nc2ccccc12 [AMSACRINE] | 9.5 | 27.7 | 16.7 | 19.9 | 9.94 |
